Data from ChEMBL document CHEMBL5653631, “A Potent and Selective ULK1 Inhibitor Suppresses Autophagy and Sensitizes Cancer Cells to Nutrient Stress” (iScience, 2018).

Tests used:
[1] = biological target: Leucine-rich repeat serine/threonine-protein kinase 2 (Homo sapiens) (UniProt Q5S007); assay: Inhibition of human recombinant LRRK2 at 40 nM related to control ULK1
[2] = biological target: STE20-like serine/threonine-protein kinase (Homo sapiens) (UniProt Q9H2G2); assay: Inhibition of human recombinant SLK at 40 nM related to control ULK1
[3] = biological target: 5'-AMP-activated protein kinase catalytic subunit alpha-1 (Homo sapiens) (UniProt Q13131); assay: Inhibition of human recombinant AMPKa1 at 15 nM in presence of ATP by radiometric assay relative to control
5'-AMP-activated protein kinase catalytic subunit alpha-1 (Homo sapiens), sequence (Q13131 whole entry, looked up): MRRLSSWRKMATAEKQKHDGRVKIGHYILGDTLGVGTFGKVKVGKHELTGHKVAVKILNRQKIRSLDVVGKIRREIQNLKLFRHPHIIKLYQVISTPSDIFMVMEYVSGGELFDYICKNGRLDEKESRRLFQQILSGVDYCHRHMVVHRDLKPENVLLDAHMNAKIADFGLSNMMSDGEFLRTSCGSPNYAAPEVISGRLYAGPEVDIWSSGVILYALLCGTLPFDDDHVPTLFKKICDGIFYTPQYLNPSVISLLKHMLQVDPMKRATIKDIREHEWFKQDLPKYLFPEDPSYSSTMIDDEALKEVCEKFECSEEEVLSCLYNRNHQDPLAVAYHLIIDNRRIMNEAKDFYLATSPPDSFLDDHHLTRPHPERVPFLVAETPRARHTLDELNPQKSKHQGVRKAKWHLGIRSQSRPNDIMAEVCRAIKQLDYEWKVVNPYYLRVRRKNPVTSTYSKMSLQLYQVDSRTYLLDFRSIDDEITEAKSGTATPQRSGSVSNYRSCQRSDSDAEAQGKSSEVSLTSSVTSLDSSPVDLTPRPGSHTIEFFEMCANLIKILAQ
Procedure, shortened: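 Panel of 327 recombinant human kinases, each assayed in vitro by radiometric activity assay in duplicate at a single inhibitor concentration per compound, chosen with reference to its ULK1 inhibition. Activity remaining was expressed as percent of vehicle control, and percent inhibition was calculated as 100 minus percent activity remaining.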

[4] = biological target: Macrophage colony-stimulating factor 1 receptor (Homo sapiens) (UniProt P07333); assay: Inhibition of human recombinant FMS at 15 nM in presence of ATP by radiometric assay relative to control
Macrophage colony-stimulating factor 1 receptor (Homo sapiens), sequence (P07333 whole entry): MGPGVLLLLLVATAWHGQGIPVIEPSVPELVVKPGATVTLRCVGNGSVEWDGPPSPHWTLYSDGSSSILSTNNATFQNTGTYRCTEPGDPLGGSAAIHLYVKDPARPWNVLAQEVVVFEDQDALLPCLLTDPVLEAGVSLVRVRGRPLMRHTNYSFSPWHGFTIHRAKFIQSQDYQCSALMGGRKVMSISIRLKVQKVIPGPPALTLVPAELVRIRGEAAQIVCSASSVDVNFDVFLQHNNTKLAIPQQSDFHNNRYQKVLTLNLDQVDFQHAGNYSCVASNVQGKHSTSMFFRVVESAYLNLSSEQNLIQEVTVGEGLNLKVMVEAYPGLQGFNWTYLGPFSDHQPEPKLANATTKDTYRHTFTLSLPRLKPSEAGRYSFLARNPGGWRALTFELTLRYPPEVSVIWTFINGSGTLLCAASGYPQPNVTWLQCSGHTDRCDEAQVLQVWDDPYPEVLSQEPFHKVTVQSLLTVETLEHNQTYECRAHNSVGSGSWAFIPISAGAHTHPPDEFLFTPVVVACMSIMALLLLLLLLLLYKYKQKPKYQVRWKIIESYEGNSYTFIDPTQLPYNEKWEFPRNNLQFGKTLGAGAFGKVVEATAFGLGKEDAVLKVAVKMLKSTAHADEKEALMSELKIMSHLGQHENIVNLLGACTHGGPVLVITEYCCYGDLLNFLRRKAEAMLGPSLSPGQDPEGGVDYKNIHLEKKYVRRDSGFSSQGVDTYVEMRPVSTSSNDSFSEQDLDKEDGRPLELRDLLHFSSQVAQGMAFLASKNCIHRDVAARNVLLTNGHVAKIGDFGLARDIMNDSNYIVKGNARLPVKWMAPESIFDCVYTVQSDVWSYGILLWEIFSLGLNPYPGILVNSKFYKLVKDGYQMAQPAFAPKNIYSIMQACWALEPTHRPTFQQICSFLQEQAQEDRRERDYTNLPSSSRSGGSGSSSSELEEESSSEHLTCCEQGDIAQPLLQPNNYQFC

[5] = biological target: cAMP-dependent protein kinase catalytic subunit alpha (Homo sapiens) (UniProt P17612); assay: Inhibition of human recombinant PKACalpha at 15 nM in presence of ATP by radiometric assay relative to control
[6] = biological target: Serine/threonine-protein kinase N1 (Homo sapiens) (UniProt Q16512); assay: Inhibition of human recombinant PKN1 at 15 nM in presence of ATP by radiometric assay relative to control
Serine/threonine-protein kinase N1 (Homo sapiens), sequence (Q16512 2-942 limits assumed): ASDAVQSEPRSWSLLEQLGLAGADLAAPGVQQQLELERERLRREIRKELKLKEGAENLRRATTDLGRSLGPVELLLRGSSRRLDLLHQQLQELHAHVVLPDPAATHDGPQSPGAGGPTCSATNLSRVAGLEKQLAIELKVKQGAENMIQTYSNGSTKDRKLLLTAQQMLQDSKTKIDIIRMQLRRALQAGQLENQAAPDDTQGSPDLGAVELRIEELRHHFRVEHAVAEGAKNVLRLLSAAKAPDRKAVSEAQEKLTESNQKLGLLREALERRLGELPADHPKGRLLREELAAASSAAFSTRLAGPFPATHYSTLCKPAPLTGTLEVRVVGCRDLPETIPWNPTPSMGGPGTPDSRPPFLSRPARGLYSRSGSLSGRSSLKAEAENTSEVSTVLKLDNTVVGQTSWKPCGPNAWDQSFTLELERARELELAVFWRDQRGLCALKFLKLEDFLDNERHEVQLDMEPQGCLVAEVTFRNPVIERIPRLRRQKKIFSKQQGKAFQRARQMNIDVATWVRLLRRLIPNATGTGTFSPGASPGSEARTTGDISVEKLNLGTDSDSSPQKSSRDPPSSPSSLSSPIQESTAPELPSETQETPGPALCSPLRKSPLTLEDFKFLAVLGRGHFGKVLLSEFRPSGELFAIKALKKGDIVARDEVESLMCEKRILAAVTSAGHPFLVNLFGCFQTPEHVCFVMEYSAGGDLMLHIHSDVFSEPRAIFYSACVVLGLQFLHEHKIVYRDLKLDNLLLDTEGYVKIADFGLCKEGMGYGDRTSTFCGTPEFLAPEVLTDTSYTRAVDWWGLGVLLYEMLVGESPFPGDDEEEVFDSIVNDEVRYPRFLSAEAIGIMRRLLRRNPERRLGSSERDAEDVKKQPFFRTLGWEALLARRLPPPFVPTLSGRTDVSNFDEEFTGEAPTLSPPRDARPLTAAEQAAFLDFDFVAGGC

[7] = biological target: T1, Mitogen-activated protein kinase kinase kinase 7 (Homo sapiens) (UniProt O43318); assay: Inhibition of human recombinant TAK1 at 15 nM in presence of ATP by radiometric assay relative to control
T1 sequence (whole entry): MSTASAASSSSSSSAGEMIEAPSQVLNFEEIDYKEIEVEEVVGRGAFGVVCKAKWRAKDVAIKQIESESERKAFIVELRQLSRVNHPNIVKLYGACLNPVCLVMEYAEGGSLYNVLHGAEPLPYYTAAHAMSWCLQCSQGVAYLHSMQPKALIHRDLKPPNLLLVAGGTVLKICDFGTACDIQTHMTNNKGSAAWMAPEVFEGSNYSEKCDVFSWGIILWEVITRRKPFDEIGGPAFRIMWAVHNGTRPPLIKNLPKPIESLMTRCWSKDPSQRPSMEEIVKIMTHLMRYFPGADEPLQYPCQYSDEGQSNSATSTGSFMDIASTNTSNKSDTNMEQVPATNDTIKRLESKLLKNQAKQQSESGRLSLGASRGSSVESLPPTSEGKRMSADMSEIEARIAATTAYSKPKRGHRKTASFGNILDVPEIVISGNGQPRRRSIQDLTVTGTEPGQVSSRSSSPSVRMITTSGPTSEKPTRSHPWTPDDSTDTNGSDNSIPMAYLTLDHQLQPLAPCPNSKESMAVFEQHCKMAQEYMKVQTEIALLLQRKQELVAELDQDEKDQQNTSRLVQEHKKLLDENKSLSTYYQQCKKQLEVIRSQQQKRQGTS

[8] = biological target: Serine/threonine-protein kinase 32B (Homo sapiens) (UniProt Q9NY57); assay: Inhibition of human recombinant YANK2 at 15 nM in presence of ATP by radiometric assay relative to control
Serine/threonine-protein kinase 32B (Homo sapiens), sequence (Q9NY57 whole entry): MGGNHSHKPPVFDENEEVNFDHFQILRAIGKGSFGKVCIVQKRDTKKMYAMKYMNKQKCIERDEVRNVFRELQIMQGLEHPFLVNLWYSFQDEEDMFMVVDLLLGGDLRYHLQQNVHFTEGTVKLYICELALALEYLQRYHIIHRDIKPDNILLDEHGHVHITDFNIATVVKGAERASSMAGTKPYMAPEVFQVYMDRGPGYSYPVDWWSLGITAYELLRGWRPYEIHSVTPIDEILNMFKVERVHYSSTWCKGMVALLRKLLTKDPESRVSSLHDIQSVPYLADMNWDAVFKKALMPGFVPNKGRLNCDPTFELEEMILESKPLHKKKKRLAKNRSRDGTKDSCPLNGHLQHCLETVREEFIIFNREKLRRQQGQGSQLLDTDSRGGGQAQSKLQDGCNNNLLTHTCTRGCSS

[9] = biological target: Serine/threonine-protein kinase N1 (Homo sapiens) (UniProt Q16512); assay: Inhibition of human recombinant PKN1 at 15 nM related to control ULK1
[10] = biological target: Ephrin type-A receptor 2 (Homo sapiens) (UniProt P29317); assay: Inhibition of human recombinant EphA2 at 500 nM in presence of ATP by radiometric assay relative to control
Ephrin type-A receptor 2 (Homo sapiens), sequence (P29317 whole entry): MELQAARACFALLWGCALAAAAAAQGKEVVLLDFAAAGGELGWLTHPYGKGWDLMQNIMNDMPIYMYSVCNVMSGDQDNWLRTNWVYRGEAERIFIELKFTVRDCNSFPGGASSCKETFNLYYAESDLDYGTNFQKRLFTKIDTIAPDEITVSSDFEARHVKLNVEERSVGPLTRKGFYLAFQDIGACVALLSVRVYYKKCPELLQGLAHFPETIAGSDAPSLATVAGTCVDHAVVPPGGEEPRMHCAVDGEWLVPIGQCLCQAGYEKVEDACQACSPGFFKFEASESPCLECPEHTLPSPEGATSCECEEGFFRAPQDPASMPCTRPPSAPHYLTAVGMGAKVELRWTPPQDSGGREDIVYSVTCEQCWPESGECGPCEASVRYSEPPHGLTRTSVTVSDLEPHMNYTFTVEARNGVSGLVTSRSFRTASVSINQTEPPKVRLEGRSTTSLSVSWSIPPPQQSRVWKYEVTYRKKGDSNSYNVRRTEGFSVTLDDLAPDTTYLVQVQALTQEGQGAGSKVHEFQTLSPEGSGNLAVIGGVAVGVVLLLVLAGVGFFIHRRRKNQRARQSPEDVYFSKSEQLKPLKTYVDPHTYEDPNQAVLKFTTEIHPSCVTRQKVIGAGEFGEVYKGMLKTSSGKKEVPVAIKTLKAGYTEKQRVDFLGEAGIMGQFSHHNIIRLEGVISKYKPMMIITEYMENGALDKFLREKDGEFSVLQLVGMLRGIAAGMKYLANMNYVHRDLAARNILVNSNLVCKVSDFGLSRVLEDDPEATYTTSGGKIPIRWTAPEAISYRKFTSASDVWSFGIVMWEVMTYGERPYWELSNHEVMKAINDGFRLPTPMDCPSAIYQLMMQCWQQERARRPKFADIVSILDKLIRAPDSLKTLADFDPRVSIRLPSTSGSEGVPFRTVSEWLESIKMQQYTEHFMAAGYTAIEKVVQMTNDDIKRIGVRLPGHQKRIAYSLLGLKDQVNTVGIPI

[11] = biological target: G protein-coupled receptor kinase 6 (Homo sapiens) (UniProt P43250); assay: Inhibition of human recombinant GPRK6 at 500 nM in presence of ATP by radiometric assay relative to control
G protein-coupled receptor kinase 6 (Homo sapiens), sequence (P43250 whole entry, looked up): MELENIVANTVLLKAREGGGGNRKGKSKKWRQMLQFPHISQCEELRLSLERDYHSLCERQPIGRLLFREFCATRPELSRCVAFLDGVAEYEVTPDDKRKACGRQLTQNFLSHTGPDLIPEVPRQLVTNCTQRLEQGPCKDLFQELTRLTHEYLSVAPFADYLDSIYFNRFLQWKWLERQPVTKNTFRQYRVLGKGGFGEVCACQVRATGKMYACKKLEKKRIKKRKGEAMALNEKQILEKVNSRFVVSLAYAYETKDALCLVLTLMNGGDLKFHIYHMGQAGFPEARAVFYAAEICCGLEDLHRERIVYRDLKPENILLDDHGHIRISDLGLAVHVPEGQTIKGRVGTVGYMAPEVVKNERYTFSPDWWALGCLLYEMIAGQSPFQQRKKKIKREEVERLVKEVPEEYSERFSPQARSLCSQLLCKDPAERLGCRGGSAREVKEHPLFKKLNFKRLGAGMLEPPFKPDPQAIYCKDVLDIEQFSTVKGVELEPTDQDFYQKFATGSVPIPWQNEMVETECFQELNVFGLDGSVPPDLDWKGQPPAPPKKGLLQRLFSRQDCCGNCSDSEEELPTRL

[12] = biological target: T2, Mitogen-activated protein kinase kinase kinase 2 (Homo sapiens) (UniProt Q9Y2U5); assay: Inhibition of human recombinant MAP3K2 at 500 nM in presence of ATP by radiometric assay relative to control
T2 sequence (whole entry): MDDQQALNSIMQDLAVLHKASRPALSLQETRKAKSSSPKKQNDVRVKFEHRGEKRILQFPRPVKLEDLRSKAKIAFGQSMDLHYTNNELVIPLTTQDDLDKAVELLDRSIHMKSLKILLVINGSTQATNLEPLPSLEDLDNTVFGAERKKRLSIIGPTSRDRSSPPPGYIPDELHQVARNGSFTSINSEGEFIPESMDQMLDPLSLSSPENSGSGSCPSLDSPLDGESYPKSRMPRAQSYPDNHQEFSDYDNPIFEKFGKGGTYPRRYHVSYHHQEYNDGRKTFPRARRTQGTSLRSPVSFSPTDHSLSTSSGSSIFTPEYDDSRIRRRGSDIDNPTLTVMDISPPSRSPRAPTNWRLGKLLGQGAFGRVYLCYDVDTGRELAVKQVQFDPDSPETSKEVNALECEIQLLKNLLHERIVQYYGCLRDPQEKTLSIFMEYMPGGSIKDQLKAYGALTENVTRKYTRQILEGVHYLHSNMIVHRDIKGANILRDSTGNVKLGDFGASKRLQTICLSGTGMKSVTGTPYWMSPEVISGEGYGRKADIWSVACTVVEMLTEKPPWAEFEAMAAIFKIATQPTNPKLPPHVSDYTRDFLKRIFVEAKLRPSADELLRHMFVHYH

[13] = biological target: Dual specificity protein kinase CLK3 (Homo sapiens) (UniProt P49761); assay: Inhibition of human recombinant CLK3 at 500 nM related to control ULK1
Dual specificity protein kinase CLK3 (Homo sapiens), sequence (P49761 whole entry, looked up): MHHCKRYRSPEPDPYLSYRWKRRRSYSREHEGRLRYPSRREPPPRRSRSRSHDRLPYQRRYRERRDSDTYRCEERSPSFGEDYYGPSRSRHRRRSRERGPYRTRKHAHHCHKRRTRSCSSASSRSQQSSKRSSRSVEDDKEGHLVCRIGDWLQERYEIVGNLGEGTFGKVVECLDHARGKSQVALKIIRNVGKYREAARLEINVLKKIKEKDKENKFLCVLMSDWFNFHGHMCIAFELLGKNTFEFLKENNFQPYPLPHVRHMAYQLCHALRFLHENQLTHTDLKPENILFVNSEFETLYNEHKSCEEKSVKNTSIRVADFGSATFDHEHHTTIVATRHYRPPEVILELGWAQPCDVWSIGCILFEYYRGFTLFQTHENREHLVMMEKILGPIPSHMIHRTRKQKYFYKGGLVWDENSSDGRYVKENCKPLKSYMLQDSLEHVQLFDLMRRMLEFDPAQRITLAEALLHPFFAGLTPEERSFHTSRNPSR

Homo sapiens = species on record: Homo sapiens; assay: Inhibition of human recombinant KHS1 at 500 nM related to control ULK1
[14] = biological target: Hepatocyte growth factor receptor (Homo sapiens) (UniProt P08581); assay: Inhibition of human recombinant MET at 500 nM in presence of ATP by radiometric assay relative to control

O=C(N[C@@H](C1CC1)C(F)(F)F)c1cc(-c2cnn3cc(-c4ccc(F)cc4)cnc23)cs1
fold change (FC) [1]: 0.04 | fold change (FC) [2]: 0

CC(C)[C@H](NC(=O)c1cc(-c2cnn3cc(-c4ccc(OCCN5CCCCC5)cc4)cnc23)cs1)C(F)(F)F
inhibition [3]: 58% | inhibition [4]: 17% | inhibition [5]: 0% | inhibition [6]: 0% | inhibition [7]: 1% | inhibition [8]: 0% | fold change (FC) [9]: 0

CNC(=O)c1ccccc1Oc1nc(Nc2cc(OC)c(OC)c(OC)c2)ncc1Br
inhibition [10]: 2% | inhibition [11]: 12% | inhibition [12]: 3% | fold change (FC) [13]: 0 | fold change (FC) (Homo sapiens): 0.15 | inhibition [14]: 32%
